Reference: ChEMBL document CHEMBL4689842, “EUbOPEN Chemogenomics Library wave 1” (2021)

Tested on: Fibroblast
Test: Multiplex assay against human fibroblast
Type: toxicity, cell-based
In short: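 On a CQ1 microscope at 37°C and 5% CO2, live cells were imaged after compound addition. They had been stained at seeding with Hoechst33342, BioTracker Green Microtubule Cytoskeleton Dye, MitoTracker Red and Annexin V Alexa Fluor 680. CellPathfinder machine-learning gating assigned cells to Hoechst high-intensity objects or normal cells, normal cells to healthy, pyknosed or fragmented nuclei, and pyknosed cells to mitotic or apoptotic. Tubulin, mitochondrial-mass and membrane-permeability phenotypes are per cents of healthy-nucleus cells.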

[1] = 12 h, 1 µM, compound concentration 1 uM, replicate 1
[2] = 12 h, 1 µM, compound concentration 1 uM, replicate 2
[3] = 12 h, 10 µM, compound concentration 10 uM, replicate 1
[4] = 12 h, 10 µM, compound concentration 10 uM, replicate 2
[5] = 24 h, 1 µM, compound concentration 1 uM, replicate 1
[6] = 24 h, 1 µM, compound concentration 1 uM, replicate 2
[7] = 24 h, 10 µM, compound concentration 10 uM, replicate 1
[8] = 24 h, 10 µM, compound concentration 10 uM, replicate 2
[9] = 48 h, 1 µM, compound concentration 1 uM, replicate 1
[10] = 48 h, 1 µM, compound concentration 1 uM, replicate 2
[11] = 48 h, 10 µM, compound concentration 10 uM, replicate 1
[12] = 48 h, 10 µM, compound concentration 10 uM, replicate 2

In the case of COc1cc(Nc2nccc(-c3cnn4nc(OC)ccc34)n2)cc(C(F)(F)F)c1, the “Population Apoptotic (%)” value [1] is reported as 42%, the “Population Fragmented Nuclei (%)” value [1] is reported as 22% and the “Population Healthy Nuclei (%)” value [1] is reported as 47%. For the same molecule, the “Population Hoechst High Intensity Objects (%)” value [1] was 21%, the “Population Membrane Permeable-Phenotype (%)” value [1] was 25% and the “Population Mitochondria Different-Phenotype (%)” value [1] was 6%. The “Population Mitotic Cells (%)” value [1] was 57%, the “Population Normal (%)” value [1] was 78% and the “Population Pyknosed Nuclei (%)” value [1] was 30%. For the same molecule, the “Population Tubulin-Different-Phenotype (%)” value [1] was 43%, the “Total Cell Count” value [1] was 87 and the “Population Apoptotic (%)” value [2] was 50%. For the same molecule, the “Population Fragmented Nuclei (%)” value [2] was 8%, the “Population Healthy Nuclei (%)” value [2] was 86% and the “Population Hoechst High Intensity Objects (%)” value [2] was 3%. For the same molecule, the “Population Membrane Permeable-Phenotype (%)” value [2] was 2%, the “Population Mitochondria Different-Phenotype (%)” value [2] was 16% and the “Population Mitotic Cells (%)” value [2] was 50%. For the same molecule, the “Population Normal (%)” value [2] was 96%, the “Population Pyknosed Nuclei (%)” value [2] was 5% and the “Population Tubulin-Different-Phenotype (%)” value [2] was 16%. The “Total Cell Count” value [2] was 44, the “Population Apoptotic (%)” value [3] was 57% and the “Population Fragmented Nuclei (%)” value [3] was 66%. The “Population Healthy Nuclei (%)” value [3] was 15%, the “Population Hoechst High Intensity Objects (%)” value [3] was 48% and the “Population Membrane Permeable-Phenotype (%)” value [3] was 13%. For the same molecule, the “Population Mitochondria Different-Phenotype (%)” value [3] was 13%, the “Population Mitotic Cells (%)” value [3] was 42% and the “Population Normal (%)” value [3] was 51%. For the same molecule, the “Population Pyknosed Nuclei (%)” value [3] was 17%, the “Population Tubulin-Different-Phenotype (%)” value [3] was 47% and the “Total Cell Count” value [3] was 283. For the same molecule, the “Population Apoptotic (%)” value [4] was 33%, the “Population Fragmented Nuclei (%)” value [4] was 27% and the “Population Healthy Nuclei (%)” value [4] was 61%. For the same molecule, the “Population Hoechst High Intensity Objects (%)” value [4] was 34%, the “Population Membrane Permeable-Phenotype (%)” value [4] was 3% and the “Population Mitochondria Different-Phenotype (%)” value [4] was 6%. The “Population Mitotic Cells (%)” value [4] was 66%, the “Population Normal (%)” value [4] was 65% and the “Population Pyknosed Nuclei (%)” value [4] was 11%. The “Population Tubulin-Different-Phenotype (%)” value [4] was 15%, the “Total Cell Count” value [4] was 82 and the “Population Apoptotic (%)” value [5] was 75%. For the same molecule, the “Population Fragmented Nuclei (%)” value [5] was 22%, the “Population Healthy Nuclei (%)” value [5] was 50% and the “Population Hoechst High Intensity Objects (%)” value [5] was 19%. For the same molecule, the “Population Membrane Permeable-Phenotype (%)” value [5] was 8%, the “Population Mitochondria Different-Phenotype (%)” value [5] was 10% and the “Population Mitotic Cells (%)” value [5] was 25%. The “Population Normal (%)” value [5] was 80%, the “Population Pyknosed Nuclei (%)” value [5] was 27% and the “Population Tubulin-Different-Phenotype (%)” value [5] was 32%. For the same molecule, the “Total Cell Count” value [5] was 92, the “Population Apoptotic (%)” value [6] was 45% and the “Population Fragmented Nuclei (%)” value [6] was 10%. For the same molecule, the “Population Healthy Nuclei (%)” value [6] was 77%, the “Population Hoechst High Intensity Objects (%)” value [6] was 2% and the “Population Membrane Permeable-Phenotype (%)” value [6] was 4%. For the same molecule, the “Population Mitotic Cells (%)” value [6] was 54%, the “Population Normal (%)” value [6] was 97% and the “Population Pyknosed Nuclei (%)” value [6] was 12%. For the same molecule, the “Population Tubulin-Different-Phenotype (%)” value [6] was 19%, the “Total Cell Count” value [6] was 43 and the “Population Apoptotic (%)” value [7] was 46%. The “Population Fragmented Nuclei (%)” value [7] was 57%, the “Population Healthy Nuclei (%)” value [7] was 21% and the “Population Hoechst High Intensity Objects (%)” value [7] was 54%. The “Population Membrane Permeable-Phenotype (%)” value [7] was 23%, the “Population Mitochondria Different-Phenotype (%)” value [7] was 11% and the “Population Mitotic Cells (%)” value [7] was 53%. For the same molecule, the “Population Normal (%)” value [7] was 45%, the “Population Pyknosed Nuclei (%)” value [7] was 21% and the “Population Tubulin-Different-Phenotype (%)” value [7] was 42%. For the same molecule, the “Total Cell Count” value [7] was 273, the “Population Apoptotic (%)” value [8] was 50% and the “Population Fragmented Nuclei (%)” value [8] was 26%. The “Population Healthy Nuclei (%)” value [8] was 56%, the “Population Hoechst High Intensity Objects (%)” value [8] was 29% and the “Population Membrane Permeable-Phenotype (%)” value [8] was 0%. For the same molecule, the “Population Mitochondria Different-Phenotype (%)” value [8] was 23%, the “Population Mitotic Cells (%)” value [8] was 50% and the “Population Normal (%)” value [8] was 70%. The “Population Pyknosed Nuclei (%)” value [8] was 17%, the “Population Tubulin-Different-Phenotype (%)” value [8] was 11% and the “Total Cell Count” value [8] was 90. For the same molecule, the “Population Apoptotic (%)” value [9] was 64%, the “Population Fragmented Nuclei (%)” value [9] was 32% and the “Population Healthy Nuclei (%)” value [9] was 50%. For the same molecule, the “Population Hoechst High Intensity Objects (%)” value [9] was 11%, the “Population Mitochondria Different-Phenotype (%)” value [9] was 0% and the “Population Mitotic Cells (%)” value [9] was 35%. For the same molecule, the “Population Normal (%)” value [9] was 88%, the “Population Pyknosed Nuclei (%)” value [9] was 17% and the “Population Tubulin-Different-Phenotype (%)” value [9] was 21%. For the same molecule, the “Total Cell Count” value [9] was 92, the “Population Apoptotic (%)” value [10] was 66% and the “Population Fragmented Nuclei (%)” value [10] was 39%. The “Population Healthy Nuclei (%)” value [10] was 56%, the “Population Hoechst High Intensity Objects (%)” value [10] was 10% and the “Population Membrane Permeable-Phenotype (%)” value [10] was 17%. The “Population Mitochondria Different-Phenotype (%)” value [10] was 4%, the “Population Mitotic Cells (%)” value [10] was 33% and the “Population Normal (%)” value [10] was 89%. For the same molecule, the “Population Pyknosed Nuclei (%)” value [10] was 4%, the “Population Tubulin-Different-Phenotype (%)” value [10] was 29% and the “Total Cell Count” value [10] was 82. For the same molecule, the “Population Apoptotic (%)” value [11] was 69%, the “Population Fragmented Nuclei (%)” value [11] was 69% and the “Population Healthy Nuclei (%)” value [11] was 21%. For the same molecule, the “Population Hoechst High Intensity Objects (%)” value [11] was 51%, the “Population Membrane Permeable-Phenotype (%)” value [11] was 10% and the “Population Mitochondria Different-Phenotype (%)” value [11] was 6%. The “Population Mitotic Cells (%)” value [11] was 30%, the “Population Normal (%)” value [11] was 48% and the “Population Pyknosed Nuclei (%)” value [11] was 9%. The “Population Tubulin-Different-Phenotype (%)” value [11] was 56%, the “Total Cell Count” value [11] was 291 and the “Population Apoptotic (%)” value [12] was 50%. For the same molecule, the “Population Fragmented Nuclei (%)” value [12] was 39%, the “Population Healthy Nuclei (%)” value [12] was 59% and the “Population Hoechst High Intensity Objects (%)” value [12] was 26%. For the same molecule, the “Population Membrane Permeable-Phenotype (%)” value [12] was 4%, the “Population Mitochondria Different-Phenotype (%)” value [12] was 8% and the “Population Mitotic Cells (%)” value [12] was 50%. The “Population Normal (%)” value [12] was 73%, the “Population Pyknosed Nuclei (%)” value [12] was 1% and the “Population Tubulin-Different-Phenotype (%)” value [12] was 40%. The “Total Cell Count” value [12] was 205.
Cc1ccccc1C(c1ccccc1C)N1C2CCC1CC(O)(c1ccccc1)C2 (centres undefined) was tested, and the “Population Apoptotic (%)” value [1] was 68%, the “Population Fragmented Nuclei (%)” value [1] was 14% and the “Population Healthy Nuclei (%)” value [1] was 40%. The “Population Mitotic Cells (%)” value [1] was 31%, the “Population Normal (%)” value [1] was 84% and the “Population Pyknosed Nuclei (%)” value [1] was 44%. The “Total Cell Count” value [1] was 127, the “Population Apoptotic (%)” value [2] was 50% and the “Population Fragmented Nuclei (%)” value [2] was 9%. The “Population Healthy Nuclei (%)” value [2] was 81%, the “Population Hoechst High Intensity Objects (%)” value [2] was 9% and the “Population Mitotic Cells (%)” value [2] was 50%. For the same molecule, the “Population Normal (%)” value [2] was 90%, the “Population Pyknosed Nuclei (%)” value [2] was 9% and the “Total Cell Count” value [2] was 80. The “Population Apoptotic (%)” value [3] was 63%, the “Population Fragmented Nuclei (%)” value [3] was 23% and the “Population Healthy Nuclei (%)” value [3] was 44%. For the same molecule, the “Population Mitotic Cells (%)” value [3] was 36%, the “Population Normal (%)” value [3] was 85% and the “Population Pyknosed Nuclei (%)” value [3] was 32%. The “Total Cell Count” value [3] was 161, the “Population Apoptotic (%)” value [4] was 40% and the “Population Healthy Nuclei (%)” value [4] was 81%. The “Population Mitotic Cells (%)” value [4] was 60%, the “Population Normal (%)” value [4] was 86% and the “Total Cell Count” value [4] was 71. For the same molecule, the “Population Apoptotic (%)” value [5] was 62%, the “Population Healthy Nuclei (%)” value [5] was 55% and the “Population Hoechst High Intensity Objects (%)” value [5] was 20%. For the same molecule, the “Population Mitotic Cells (%)” value [5] was 37%, the “Population Normal (%)” value [5] was 79% and the “Population Pyknosed Nuclei (%)” value [5] was 28%. For the same molecule, the “Total Cell Count” value [5] was 107, the “Population Fragmented Nuclei (%)” value [6] was 9% and the “Population Healthy Nuclei (%)” value [6] was 77%. For the same molecule, the “Population Hoechst High Intensity Objects (%)” value [6] was 4%, the “Population Mitotic Cells (%)” value [6] was 80% and the “Population Normal (%)” value [6] was 95%. The “Total Cell Count” value [6] was 89, the “Population Apoptotic (%)” value [7] was 47% and the “Population Fragmented Nuclei (%)” value [7] was 23%. For the same molecule, the “Population Healthy Nuclei (%)” value [7] was 47%, the “Population Hoechst High Intensity Objects (%)” value [7] was 8% and the “Population Mitotic Cells (%)” value [7] was 52%. The “Population Normal (%)” value [7] was 91%, the “Population Pyknosed Nuclei (%)” value [7] was 28% and the “Total Cell Count” value [7] was 159. For the same molecule, the “Population Apoptotic (%)” value [8] was 50%, the “Population Fragmented Nuclei (%)” value [8] was 20% and the “Population Healthy Nuclei (%)” value [8] was 65%. The “Population Mitotic Cells (%)” value [8] was 50%, the “Population Normal (%)” value [8] was 93% and the “Total Cell Count” value [8] was 85. For the same molecule, the “Population Apoptotic (%)” value [9] was 61%, the “Population Fragmented Nuclei (%)” value [9] was 30% and the “Population Healthy Nuclei (%)” value [9] was 51%. For the same molecule, the “Population Hoechst High Intensity Objects (%)” value [9] was 16%, the “Population Mitotic Cells (%)” value [9] was 38% and the “Population Normal (%)” value [9] was 83%. The “Total Cell Count” value [9] was 121, the “Population Apoptotic (%)” value [10] was 0% and the “Population Fragmented Nuclei (%)” value [10] was 60%. For the same molecule, the “Population Healthy Nuclei (%)” value [10] was 40%, the “Population Hoechst High Intensity Objects (%)” value [10] was 0% and the “Population Mitotic Cells (%)” value [10] was 0%. The “Population Normal (%)” value [10] was 100%, the “Population Pyknosed Nuclei (%)” value [10] was 0% and the “Total Cell Count” value [10] was 5. The “Population Apoptotic (%)” value [11] was 40%, the “Population Fragmented Nuclei (%)” value [11] was 30% and the “Population Healthy Nuclei (%)” value [11] was 59%. For the same molecule, the “Population Mitotic Cells (%)” value [11] was 60%, the “Population Normal (%)” value [11] was 92% and the “Population Pyknosed Nuclei (%)” value [11] was 9%. The “Total Cell Count” value [11] was 170, the “Population Apoptotic (%)” value [12] was 100% and the “Population Fragmented Nuclei (%)” value [12] was 35%. The “Population Healthy Nuclei (%)” value [12] was 62%, the “Population Hoechst High Intensity Objects (%)” value [12] was 4% and the “Population Mitotic Cells (%)” value [12] was 0%. The “Population Normal (%)” value [12] was 95%, the “Population Pyknosed Nuclei (%)” value [12] was 1% and the “Total Cell Count” value [12] was 118.
